{"source": "paper PMC4306503", "about": "(Bioconjugate Chemistry, 2014)", "key": {"[1]": {"target": "reduced folate carrier (RFC)", "settings": "low affinity folate carrier RFC; cited from earlier work"}, "folate receptor (FR)": {"target": "folate receptor (FR)", "settings": "high affinity FR, 1:1 stoichiometry; cited from earlier work"}, "[2]": {"settings": "at 300 K; cited from earlier work"}, "[3]": {"target": "folate binding protein (FBP) (Bos taurus, UniProt P02702)", "sequence (P02702 20-241)": "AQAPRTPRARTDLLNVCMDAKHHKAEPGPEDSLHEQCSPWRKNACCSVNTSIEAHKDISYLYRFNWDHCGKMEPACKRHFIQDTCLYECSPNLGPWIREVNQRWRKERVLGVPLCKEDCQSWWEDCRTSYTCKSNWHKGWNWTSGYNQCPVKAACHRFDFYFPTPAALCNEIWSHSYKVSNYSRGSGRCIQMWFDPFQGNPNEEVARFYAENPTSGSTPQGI", "experiment": "Hyperpolarized 129Xe NMR with folate binding protein", "settings": "30 μM FBP, 30 and 60 μM biosensor, acetate buffer pH 5.0 with and without 10% glycerol, incubated 30 min"}, "KB (FR+) cells": {"tested_on": "KB (FR+) cells", "experiment": "MTT cell viability assay, KB cells", "format": "cell-based, human", "settings": "100 μM (highest concentration), 24 h incubation", "in_short": "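KB cells kept in RPMI-1640 (25 mM HEPES, 2 mM L-glutamine, 15% fetal calf serum, penicillin/streptomycin) and seeded at 25 000 per well overnight. Unlabelled test conjugate added in triplicate at final 0–100 μM for 24 h in the dark. Cells then DPBS-washed thrice and given MTT (5 mg/mL solution) for 3 h. Formazan was dissolved in DMSO and read at 540 nm. Viability is expressed as percent of untreated-control absorbance.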"}, "[4]": {"experiment": "Solubility in water after HPLC purification", "format": "physicochemical", "settings": "after cleavage from solid support and reverse-phase HPLC purification"}}, "note": "*1 amine or outer side, *2 acyl side, *3 side chain or, on linkers, in order; H or OH if unused. Where a SMILES comes first, the peptide text is derived from it. Side-chain parts run from the residue outwards. [ ]: non-standard residue; d: D form. The star is where a group is joined. X1 = COc1cc2c3cc1OCCOc1cc4c(cc1OC)Cc1cc5c(OC)cc1Cc1cc(c(OCc6cn(CCC(=O)*)nn6)cc1C4)OCCOc1cc(c(cc1OC)Cc1cc(c(OC)cc1C3)OCCO5)C2; Pteroyl = Nc1nc2ncc(CNc3ccc(C(=O)*)cc3)nc2c(=O)[nH]1; γGlu = O=C(O)[C@H](CCC(=O)[*:2])N[*:1]; AEEEA = NCCOCCOCCOCC(=O)O; StBu = CC(C)(C)S*", "data": [{"compound": "CN1c2c(nc(N)[nH]c2=O)NCC1CNc1ccc(C(=O)N[C@@H](CCC(=O)O)C(=O)O)cc1", "note": "(stereo partly drawn) [5-methyltetrahydrofolate, 5-methyl tetrahydrofolate]", "values": [{"measurement": "dissociation constant", "setting": "[1]", "value": "micromolar"}, {"measurement": "Kd", "setting": "folate receptor (FR)", "value": "0.1 to 1", "unit": "nM"}]}, {"compound": "[Xe]", "note": "[129Xe]", "values": [{"measurement": "water solubility", "setting": "[2]", "value": 4.2, "unit": "mM atm^–1"}]}, {"compound": "COc1cc2c3cc1OCCOc1cc4c(cc1OC)Cc1cc5c(OC)cc1Cc1cc(c(OCc6cn(CCC(=O)N[C@@H](CCCCNC(=O)CC[C@H](NC(=O)c7ccc(NCc8cnc9nc(N)[nH]c(=O)c9n8)cc7)C(=O)O)C(=O)N[C@@H](CCCCN)C(=O)N[C@@H](CCCNC(=N)N)C(=O)N[C@@H](CCCCN)C(=O)N[C@@H](CCCNC(=N)N)C(=O)N[C@@H](CCCCN)C(=O)NCCOCCOCCOCC(=O)N[C@@H](CCCNC(=N)N)C(=O)N[C@@H](CCCCN)C(=O)N[C@@H](CSSC(C)(C)C)C(=O)N[C@@H](CCCNC(=N)N)C(N)=O)nn6)cc1C4)OCCOc1cc(c(cc1OC)Cc1cc(c(OC)cc1C3)OCCO5)C2", "note": "[compound 24] (X1-K([γGlu-Pteroyl])KRKRK[AEEEA]RKC(StBu)R-NH2)", "values": [{"measurement": "protein bound 129Xe NMR signal", "setting": "[3]", "value": "no observable protein bound signal"}, {"measurement": "viability (maximum toxicity)", "setting": "KB (FR+) cells", "value": 23, "unit": "%"}, {"measurement": "solubility in water", "setting": "[4]", "value": "readily soluble in water"}]}]}
